RGS4 act – potentiators or activators of RGS4; HEK293 M3R/inducible RGS4, carbachol calcium flux Fluo4; stronger effect = lower value; AID 463111; 310,000 tested, 0.92% active; B-score at 10 µM;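 active = B-score of the integrated calcium signal more than 4 SD below the library mean, with starting fluorescence not abnormally high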;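 also: negative B-score means reduced calcium response which marks RGS4 activation or potentiation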
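Reagent: ECmax carbachol challenge; Test system: M3R-expressing HEK293 line, RGS4 induced by doxycycline; Schedule: overnight RGS4 induction, 30 min dye load 37 °C, 20 min compound RT; Detection: calcium dye Fluo4 fluorescence; Read-out: Agonist-evoked peak-minus-minimum fluorescence over baseline, integrated ratio, B score.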
RGS4 inh – inhibitors of human RGS4; P49798; HEK293 M3R/RGS4 inducible, Fluo-4 calcium flux; stronger effect = higher value; triggered by carbachol at its EC20; B-score at 10 µM; 310,000 tested, 0.45% active;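 active = B-score, a plate-corrected calcium signal, over three deviations above library mean, with baseline fluorescence within five deviations of library mean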;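 also: RGS4 expression induced by doxycycline in cells with stable M3 receptor; B-score is computed from the integrated fluorescence ratio over baseline after carbachol; higher B-score means a larger calcium signal and so more RGS4 inhibition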
MrgX1 allo act – human MrgX1 positive allosteric modulation, primary screen; Q96LB2; MrgX1-HEK293, Fluo-4 calcium flux, FDSS; stronger effect = higher value; B-score at 10 µM; 310,000 tested, 0.63% active; AID 588675;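 active = plate-corrected calcium response at least 3 library SD above typical, normal starting fluorescence, not activating the receptor alone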;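 also: compound read alongside a low EC10 to EC30 dose of BAM8-22 agonist; peak minus trough fluorescence over baseline measured at the second addition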
Target sequence (Q96LB2 whole entry, looked up): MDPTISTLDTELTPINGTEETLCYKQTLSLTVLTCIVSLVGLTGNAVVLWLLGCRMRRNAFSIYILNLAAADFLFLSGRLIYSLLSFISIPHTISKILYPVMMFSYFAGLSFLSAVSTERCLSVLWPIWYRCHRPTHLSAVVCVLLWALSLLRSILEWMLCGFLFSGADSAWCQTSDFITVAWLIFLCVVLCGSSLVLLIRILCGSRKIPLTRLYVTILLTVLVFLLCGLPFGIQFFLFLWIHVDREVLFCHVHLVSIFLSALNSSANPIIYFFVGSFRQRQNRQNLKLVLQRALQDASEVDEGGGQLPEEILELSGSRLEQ
Kir21 inh – Kir2.1 (mouse) channel inhibition; HEK293-Kir2.1, FluxOR thallium flux fluorescence; stronger effect = lower value; 310,000 tested, 0.85% active; B-score at 10 µM;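 active = fluorescence ratio B-score at or below minus 3 SD of library scores, with starting-brightness B-score within 2 SD, cut at about -4.2 in these data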;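 also: channel flux triggered by added potassium and thallium sulfate stimulus; B-score of peak minus minimum fluorescence over baseline after thallium stimulus; more negative B-score means stronger Kir2.1 block with less thallium influx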
Target sequence (P35561 whole entry, looked up): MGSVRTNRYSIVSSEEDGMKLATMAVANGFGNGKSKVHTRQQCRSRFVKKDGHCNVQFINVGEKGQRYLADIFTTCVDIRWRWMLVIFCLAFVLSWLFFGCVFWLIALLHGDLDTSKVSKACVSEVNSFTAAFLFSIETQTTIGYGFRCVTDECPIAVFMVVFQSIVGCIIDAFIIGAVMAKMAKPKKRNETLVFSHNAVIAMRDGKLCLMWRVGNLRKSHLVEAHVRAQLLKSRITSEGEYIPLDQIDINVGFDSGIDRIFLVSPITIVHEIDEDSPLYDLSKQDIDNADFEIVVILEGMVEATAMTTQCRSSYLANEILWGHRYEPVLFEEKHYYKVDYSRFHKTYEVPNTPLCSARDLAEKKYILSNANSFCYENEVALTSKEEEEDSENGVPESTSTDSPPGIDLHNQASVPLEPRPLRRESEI
MrgX1 ag – agonists of human MrgX1 receptor; Q96LB2; MrgX1-HEK293 cells, Fluo-4 calcium fluorescence, agonist mode; stronger effect = higher value; B-score at 10 µM; 310,000 tested, 0.44% active; AID 588627;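 active = calcium response B-score plate-corrected fluorescence ratio at least 3 library SD, with starting fluorescence B-score inside 5 SD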
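System: HEK293 cells stably expressing human MrgX1 receptor; Dosing: test compound in the initial addition of three; Schedule: overnight plating, then 30 min 37 °C plus 30 min room-temperature dye loading; Detection: kinetic calcium dye fluorescence, Fluo-4 NW; Controls: per-plate positive and negative controls for Z′ factor.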
MrgX1 antagonist – antagonists of human MrgX1 receptor; Q96LB2; B-score at 10 µM; 310,000 tested, 1.3% active; AID 588676; MRGX1-HEK293 calcium flux, Fluo-4, BAM8-22 antagonism; stronger effect = lower value;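 active = calcium-response B-score plate-corrected more than 3 library SD below zero, starting fluorescence within 5 deviations, no agonist response on first addition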;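 also: peak minus trough fluorescence over baseline after final BAM8-22 challenge near maximal dose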
hERG inh – counter-screen for Kir2.1 inhibitors: effect on human hERG. hERG-expressing cells, thallium flux. 320 tested, 20% active. shares compounds with Kir21 inh. AID 2236. inhibition, % at 10 µM;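 also: host cells are CHO cells stably expressing hERG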
KCNK9 spec – tests whether Kir2.1 inhibitors also affect human KCNK9; 320 tested, 5% active; shares compounds with Kir21 inh; inhibition, % at 10 µM; KCNK9-expressing cells, ion flux inhibition
Kir21 ephys inh – blocks mouse Kir2.1 current in automated electrophysiology; Kir2.1 cells, automated patch-clamp current inhibition; 320 tested, 71% active; shares compounds with Kir21 inh; inhibition, % at 25 µM
Of the large screens only hits and unclear results are named; the others gave an inactive call (follow-up assays come after a bar, where shown). Compounds with a hit are over-represented: about 4.1% of the library has one in this group of screens. Unless noted, no rule for the calls is given here.

Oc1cccc2ccc(N3CCOCC3)nc12	none
Cc1ccc(C)c(Cn2c3ccccc3c3cnn(CC(=O)NCCCN4CCCCC4)c(=O)c32)c1	Kir21 inh -6.16 | hERG inh inactive | KCNK9 spec inactive | Kir21 ephys inh inactive
O=[N+]([O-])c1ccc(N2CCN(CCOCCO)CC2)c([N+](=O)[O-])c1	none
N#CC1C=Cc2ccccc2N1C(=O)c1ccccc1 (stereo unspecified)	none
O=C(N/N=C/c1cccc([N+](=O)[O-])c1)c1cc(-c2ccc3c4c(cccc24)CC3)n[nH]1	none
Cc1ccc(C(=O)Nc2cc3[nH]c(=O)oc3cc2C)cc1	none
CCN(CC)C(=O)CSc1nc(C)cc(C)c1C#N	none
Cn1nccc1C(=O)NC1CC(C)(C)Cc2c1cnn2-c1ccc(F)cc1 (stereo unspecified)	none
COc1cccc(C(C)NC(=S)NCc2ccc(Cl)cc2)c1 (stereo unspecified)	Kir21 inh -7.85 | hERG inh inactive | KCNK9 spec inactive | Kir21 ephys inh 31.4%
COc1cccc(OC)c1C(=O)Nc1ccc(N2CCCC2)cc1	none | hERG inh inactive | KCNK9 spec inactive | Kir21 ephys inh inactive
COc1ccc(Nc2ccnc3ccccc23)cc1	Kir21 inh -14.7 | hERG inh inactive | KCNK9 spec inactive | Kir21 ephys inh 81.7%
OC(CNCc1ccco1)Cn1c2ccccc2c2ccccc21 (stereo unspecified)	Kir21 inh -11.4 | hERG inh 61.0% | KCNK9 spec inactive | Kir21 ephys inh 25.3%
Cc1cc(Cl)ccc1OC(C)C(=O)NC(C)C1CCCO1 (stereo unspecified)	Kir21 inh -8.48 | hERG inh inactive | KCNK9 spec inactive | Kir21 ephys inh 9.2%
COc1ccc(CN(C)CC2CCCN(CCc3ccc(F)cc3)C2)cc1OC (stereo unspecified)	Kir21 inh -6.23 | hERG inh inactive | KCNK9 spec inactive | Kir21 ephys inh 22.3%
Nc1c(C(=O)N/N=C/c2ccc(Cl)cc2)cnn1-c1ccccc1	none
CCOc1nc(C)cc(C)c1S(=O)(=O)c1cccc(Cl)c1	Kir21 inh -8.22 | hERG inh inactive | KCNK9 spec inactive | Kir21 ephys inh 35.8%
O=[N+]([O-])c1cccc(-c2csc(Nc3ccccc3)n2)c1	none | hERG inh inactive | KCNK9 spec inactive | Kir21 ephys inh inactive
CCOc1cc(/C=N/N=C(N)N)ccc1OCc1ccc(Cl)cc1	Kir21 inh -16.3 | hERG inh 60.0% | KCNK9 spec inactive | Kir21 ephys inh inactive
COc1ccccc1CN1C[C@@H]2C[C@@H](C3=Cc4cc(Cl)ccc4OC3)N3CCC[C@@]23C1=O	none
COc1ccc(CN2CCC(C(=O)Nc3ccc(Oc4cccnc4)cc3)CC2)c(C)c1C	none
NC(=O)/C(=C\c1ccccc1)NC(=O)/C=C/c1ccccc1	none
COc1cc(Br)cc(/C=N/NC(=O)Cc2ccccc2)c1O	none
COc1ccc(OCC(=O)Nc2ccc(S(=O)(=O)N3CCN(C)CC3)cc2)cc1	none
Cc1ccccc1CNC(=O)c1ccccc1C(=O)O	none
CCn1c(CNc2ccc(Cl)cc2)nnc1SCc1ccccc1	Kir21 inh -6.2 | hERG inh inactive | KCNK9 spec inactive | Kir21 ephys inh inactive
C=C(C)CN(CC)C(=O)c1ccc(OC2CCN(S(=O)(=O)N(C)C)CC2)cc1	none
CCOc1cc(S(=O)(=O)N2CCN=C2Cc2ccccc2)ccc1F	none
COc1cccc(OCc2nnc(SCC(=O)NNC(=O)C3CCCCC3)n2C)c1	none
CCOC(=O)c1cccc(Nc2ncnc3ccc(C)cc23)c1	Kir21 inh -6.05 | hERG inh inactive | KCNK9 spec inactive | Kir21 ephys inh 32.4%
O=C(N/N=C\c1ccccn1)c1ccccc1O	none
CC1CN(C(=O)CCC(=O)NCCCN2CCN(Cc3ccccc3)CC2)c2cc(Cl)ccc2O1 (stereo unspecified)	Kir21 inh -6.31 | hERG inh 64.0% | KCNK9 spec inactive | Kir21 ephys inh 9.3%
CC(C)O/C(=N\S(=O)(=O)c1ccc(Cl)cc1)c1ccccc1	RGS4 act -7.11, Kir21 inh -8.32 | hERG inh inactive | KCNK9 spec inactive | Kir21 ephys inh 17.2%
CCN(CC)CCCN(C(=O)c1ccc(OC)cc1)c1nc(-c2ccc(OC)cc2)cs1	Kir21 inh -6.07 | hERG inh inactive | KCNK9 spec inactive | Kir21 ephys inh inactive
O=C(N/N=C/c1ccccn1)c1ccc(Cl)cc1	none
CCOc1cc(C2NC(=O)CCC2[N+](=O)[O-])cc(Br)c1OC (stereo unspecified)	none
COc1cccc(CNc2ccc3[nH]c(=O)[nH]c3c2)c1OCc1ccccc1F	Kir21 inh -7.44 | hERG inh inactive | KCNK9 spec inactive | Kir21 ephys inh 2.2%
CC(C)(c1ccccc1)c1ccc(OCCCNCCO)cc1	Kir21 inh -8.55 | hERG inh inactive | KCNK9 spec inactive | Kir21 ephys inh 58.6%
CC(C)(C)OC(=O)NCCc1nnc(SCc2ccc(Cl)cc2)o1	Kir21 inh -16.2 | hERG inh inactive | KCNK9 spec inactive | Kir21 ephys inh 73.8%
c1ccc(-c2ccccc2OCCOCCN2CCc3ccccc3C2)cc1	Kir21 inh -8.31 | hERG inh 66.0% | KCNK9 spec inactive | Kir21 ephys inh 39.1%
Cc1nc(SCc2cccc(Oc3ccccc3)c2)n[nH]1	none
CC(=O)NN1C(=O)/C(=C\c2ccc(O)cc2)SC1=S	none
Cc1nc(N2CCN(Cc3ccccc3)CC2)nc2c1C(=O)CC(C)C2 (stereo unspecified)	Kir21 inh -7.12 | hERG inh inactive | KCNK9 spec inactive | Kir21 ephys inh 8.9%
Cc1cc(S(=O)(=O)Nc2cc(C)c(O)c(C)c2)c(C)s1	Kir21 inh -6.74 | hERG inh inactive | KCNK9 spec inactive | Kir21 ephys inh 18.3%
O=C(c1cc(COc2ccc3c(c2)CCCC3)on1)N1CCCC1	none | hERG inh inactive | KCNK9 spec inactive | Kir21 ephys inh inactive
COc1cc(C2NCCc3c2[nH]c2ccccc32)ccc1OC(C)C (stereo unspecified)	none
CC1(C)CC(=O)C(C=Nc2ccc(N)cc2)=C(O)C1	none
